The record followed here is ChEMBL document CHEMBL1142013, “Tryptamine and homotryptamine-based sulfonamides as potent and selective inhibitors of 15-lipoxygenase” (Bioorg Med Chem Lett, 2005).

Experiment [1] addresses T1, Polyunsaturated fatty acid lipoxygenase ALOX15 (Oryctolagus cuniculus, UniProt P12530).
T1 sequence (P12530 whole entry): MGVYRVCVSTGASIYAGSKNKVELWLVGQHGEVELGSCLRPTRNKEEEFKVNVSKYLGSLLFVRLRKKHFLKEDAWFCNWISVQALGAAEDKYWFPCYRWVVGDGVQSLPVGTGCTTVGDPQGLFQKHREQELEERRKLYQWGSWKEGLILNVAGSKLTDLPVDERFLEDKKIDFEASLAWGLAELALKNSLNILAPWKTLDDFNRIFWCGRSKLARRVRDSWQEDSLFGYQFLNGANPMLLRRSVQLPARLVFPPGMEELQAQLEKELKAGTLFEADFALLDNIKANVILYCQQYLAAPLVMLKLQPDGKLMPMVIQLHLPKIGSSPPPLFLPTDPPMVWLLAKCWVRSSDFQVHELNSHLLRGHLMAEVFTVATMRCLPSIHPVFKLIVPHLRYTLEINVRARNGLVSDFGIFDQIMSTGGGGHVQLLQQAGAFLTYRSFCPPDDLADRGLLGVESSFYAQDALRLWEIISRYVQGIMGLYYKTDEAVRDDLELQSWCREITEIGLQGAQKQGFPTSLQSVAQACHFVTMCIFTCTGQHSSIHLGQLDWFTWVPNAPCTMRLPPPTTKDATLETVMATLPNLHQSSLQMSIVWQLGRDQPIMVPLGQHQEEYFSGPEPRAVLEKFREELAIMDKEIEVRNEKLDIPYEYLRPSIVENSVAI
The experiment in a line: Inhibitory concentration against rabbit reticulocyte 15-lipoxygenase with substrate arachidonic acid. The procedure, abridged:
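Purified rabbit reticulocyte 15-LO, isolated from phenylhydrazine-treated rabbits, with arachidonic acid as the substrate. IC50 comes from a colorimetric read-out in which the 15-HPETE product oxidizes Fe²⁺ under mildly acidic conditions. Many values were also verified by the spectrophotometric diene-formation rate (A₂₃₄).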

Experiment [2] concerns the target T2, Polyunsaturated fatty acid lipoxygenase ALOX12 (Homo sapiens, UniProt P18054).
T2 sequence (P18054 whole entry): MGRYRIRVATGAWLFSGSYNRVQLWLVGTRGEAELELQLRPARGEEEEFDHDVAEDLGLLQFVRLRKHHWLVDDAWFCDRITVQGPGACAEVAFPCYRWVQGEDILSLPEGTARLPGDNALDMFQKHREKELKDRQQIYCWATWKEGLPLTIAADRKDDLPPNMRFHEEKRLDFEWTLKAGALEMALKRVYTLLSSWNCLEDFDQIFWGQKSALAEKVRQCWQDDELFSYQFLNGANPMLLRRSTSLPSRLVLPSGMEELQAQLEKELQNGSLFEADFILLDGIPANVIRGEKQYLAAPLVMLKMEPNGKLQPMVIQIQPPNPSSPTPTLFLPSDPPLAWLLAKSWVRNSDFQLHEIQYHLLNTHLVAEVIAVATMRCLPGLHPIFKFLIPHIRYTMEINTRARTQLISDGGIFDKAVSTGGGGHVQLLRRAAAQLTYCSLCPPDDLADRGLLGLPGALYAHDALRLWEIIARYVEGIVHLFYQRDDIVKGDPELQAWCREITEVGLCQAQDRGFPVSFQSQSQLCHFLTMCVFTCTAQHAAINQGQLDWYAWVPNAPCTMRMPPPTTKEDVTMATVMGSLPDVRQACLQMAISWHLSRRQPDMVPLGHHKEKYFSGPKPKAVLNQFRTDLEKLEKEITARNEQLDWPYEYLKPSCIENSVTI
The experiment in a line: Inhibitory concentration against human platelet-derived 12-lipoxygenase.

The target of experiment [3] is T1, Polyunsaturated fatty acid lipoxygenase ALOX15. Description: Inhibitory concentration against isolated rabbit reticulocyte 15-lipoxygenase measured in the presence of linoleic acid. The method, boiled down: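 15-LO was purified from reticulocytes of phenylhydrazine-treated rabbits. Linoleic acid was the substrate. In a colorimetric assay, the 13-HPODE product oxidizes Fe²⁺ under mildly acidic conditions, and IC50 is derived from this. Many values were also checked spectrophotometrically by the rate of diene formation (A₂₃₄).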

The target in experiment [4] is T3, Polyunsaturated fatty acid 5-lipoxygenase (Homo sapiens, UniProt P09917).
T3 sequence (P09917 whole entry): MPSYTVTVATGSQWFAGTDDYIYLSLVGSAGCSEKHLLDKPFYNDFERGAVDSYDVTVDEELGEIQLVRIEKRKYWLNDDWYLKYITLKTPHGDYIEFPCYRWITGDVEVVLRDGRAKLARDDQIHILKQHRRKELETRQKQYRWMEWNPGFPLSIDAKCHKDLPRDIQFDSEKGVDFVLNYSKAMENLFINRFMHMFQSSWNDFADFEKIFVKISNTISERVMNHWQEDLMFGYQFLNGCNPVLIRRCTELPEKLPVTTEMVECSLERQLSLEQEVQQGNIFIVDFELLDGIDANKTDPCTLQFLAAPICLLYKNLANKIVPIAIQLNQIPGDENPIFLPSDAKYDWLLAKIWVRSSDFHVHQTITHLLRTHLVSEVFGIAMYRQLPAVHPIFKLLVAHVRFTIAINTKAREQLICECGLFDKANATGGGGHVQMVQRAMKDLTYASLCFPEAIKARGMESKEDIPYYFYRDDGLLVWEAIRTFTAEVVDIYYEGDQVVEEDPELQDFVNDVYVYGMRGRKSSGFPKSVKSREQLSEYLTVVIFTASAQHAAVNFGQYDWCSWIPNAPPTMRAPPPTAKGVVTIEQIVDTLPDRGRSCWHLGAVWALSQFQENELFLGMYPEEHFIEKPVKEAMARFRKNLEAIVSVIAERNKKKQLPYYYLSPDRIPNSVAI
The experiment in a line: Inhibitory concentration against human 5-lipoxygenase. The procedure, abridged: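 Recombinant human 5-LO enzyme. Inhibition was followed by oxidation of arachidonic acid as the substrate. IC50 values were determined.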

For `Cc1ccc(S(=O)(=O)NCCc2c(-c3cc4ccccc4o3)[nH]c3ccccc23)cc1`, the IC50 – broadly, the midpoint of a concentration-inhibition curve – in experiment [1] was 78 nM; in experiment [2] it was greater than 10000 nM; in experiment [3], 10 nM; in experiment [4], greater than 10000 nM.
Regarding `CCCCCc1ccc(S(=O)(=O)NCCc2c(-c3cc4ccccc4o3)[nH]c3ccccc23)cc1`, the IC50 in experiment [2] and in experiment [4] was greater than 3000 nM each time.
`NNC(=O)c1ccc(S(=O)(=O)NCCc2c(-c3cc4ccccc4o3)[nH]c3ccccc23)cc1`: the IC50 in experiment [1] is 135 nM; in experiment [2], greater than 10000 nM; in experiment [3], 89 nM; in experiment [4], 3500 nM.
In the case of `CCCCCc1ccc(S(=O)(=O)NCCc2c(-c3ccc(Cl)cc3)[nH]c3ccccc23)cc1`, the IC50 in experiment [1] is 120 nM; in experiment [2], greater than 10000 nM; in experiment [3] it was 32 nM; in experiment [4], greater than 3000 nM.
The corresponding values for `CCCCCc1ccc(S(=O)(=O)NCCc2c(-c3ccccc3)[nH]c3ccccc23)cc1` are 140 nM, greater than 10000 nM, 62 nM and greater than 3000 nM.
In the case of `CCCCCc1ccc(S(=O)(=O)NCCCc2c[nH]c3ccccc23)cc1`, the IC50 in experiment [2] is 1070 nM; in experiment [4], greater than 10000 nM.
`CCCCCc1ccc(S(=O)(=O)NCCc2c(-c3ccc(OC)cc3)[nH]c3ccccc23)cc1`: the IC50 in experiment [1] was 164 nM; in experiment [2], greater than 10000 nM; in experiment [3], 37 nM; in experiment [4] it was 8900 nM.
